Measured values: ChEMBL document CHEMBL2390926, “Identification of novel FLT3 kinase inhibitors” (Eur J Med Chem, 2013)
The source made the active and inactive calls. No cut-off for these calls is given here.

Key:
BaF3 = experiment: Cytotoxicity against mouse BA/F3 cells transfected with FLT3-ITD-F691l at 1 uM after 24 hrs by plate reader analysis; assay type: functional, cell-based
[1] = target: Epidermal growth factor receptor (Homo sapiens) (UniProt P00533); experiment: Inhibition of EGFR (unknown origin) transfected in mouse Ba/F3 cells at 5 uM after 24 hrs; assay type: cell-based; details: BaF3
Chain of Epidermal growth factor receptor (Homo sapiens) (P00533 whole entry): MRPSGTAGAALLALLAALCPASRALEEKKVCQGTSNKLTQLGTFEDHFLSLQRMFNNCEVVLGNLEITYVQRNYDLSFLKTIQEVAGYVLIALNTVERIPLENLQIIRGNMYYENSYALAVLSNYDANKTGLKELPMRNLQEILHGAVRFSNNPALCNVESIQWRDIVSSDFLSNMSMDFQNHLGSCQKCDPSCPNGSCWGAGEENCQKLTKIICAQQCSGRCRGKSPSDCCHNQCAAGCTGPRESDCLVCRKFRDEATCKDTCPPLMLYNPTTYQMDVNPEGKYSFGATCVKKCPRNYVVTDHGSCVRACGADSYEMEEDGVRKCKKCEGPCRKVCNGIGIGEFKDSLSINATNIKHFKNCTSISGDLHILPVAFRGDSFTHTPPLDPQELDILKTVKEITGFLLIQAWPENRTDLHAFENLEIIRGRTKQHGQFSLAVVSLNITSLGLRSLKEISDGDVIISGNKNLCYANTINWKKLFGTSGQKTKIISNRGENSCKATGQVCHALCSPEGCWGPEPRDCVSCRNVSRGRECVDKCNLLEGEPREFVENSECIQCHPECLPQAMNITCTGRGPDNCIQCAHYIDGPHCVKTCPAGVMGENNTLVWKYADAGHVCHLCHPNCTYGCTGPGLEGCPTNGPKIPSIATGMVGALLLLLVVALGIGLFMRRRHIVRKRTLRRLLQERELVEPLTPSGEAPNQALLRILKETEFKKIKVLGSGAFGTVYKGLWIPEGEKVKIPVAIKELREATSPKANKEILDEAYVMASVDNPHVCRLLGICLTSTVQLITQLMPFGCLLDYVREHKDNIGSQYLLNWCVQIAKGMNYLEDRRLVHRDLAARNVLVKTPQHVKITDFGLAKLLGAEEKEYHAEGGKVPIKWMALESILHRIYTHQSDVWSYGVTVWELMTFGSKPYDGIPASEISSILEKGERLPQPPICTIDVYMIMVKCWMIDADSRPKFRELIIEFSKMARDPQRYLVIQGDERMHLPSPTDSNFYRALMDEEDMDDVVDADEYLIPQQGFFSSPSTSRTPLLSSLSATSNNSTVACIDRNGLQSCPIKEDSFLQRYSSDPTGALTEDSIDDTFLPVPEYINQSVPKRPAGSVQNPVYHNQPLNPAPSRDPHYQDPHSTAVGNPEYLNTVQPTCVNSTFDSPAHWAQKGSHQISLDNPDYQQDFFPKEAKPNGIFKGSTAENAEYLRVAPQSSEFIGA
In short: (§1)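 Kinase specificity panel: each Ba/F3 line transformed with one of 24 tyrosine kinases depends on that kinase to grow. Cells were given compound at 1 or 5 µM for 24 h, with DMSO as comparator. Percentage growth was read by ATP-lite luminescence and reported as mean ± SEM.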

[2] = target: T1, Ephrin type-A receptor 8 (Homo sapiens) (UniProt P29322); experiment: Inhibition of EPHA8 (unknown origin) transfected in mouse Ba/F3 cells at 5 uM after 24 hrs; assay type: cell-based; details: BaF3; in short: as §1
T1 sequence (whole entry): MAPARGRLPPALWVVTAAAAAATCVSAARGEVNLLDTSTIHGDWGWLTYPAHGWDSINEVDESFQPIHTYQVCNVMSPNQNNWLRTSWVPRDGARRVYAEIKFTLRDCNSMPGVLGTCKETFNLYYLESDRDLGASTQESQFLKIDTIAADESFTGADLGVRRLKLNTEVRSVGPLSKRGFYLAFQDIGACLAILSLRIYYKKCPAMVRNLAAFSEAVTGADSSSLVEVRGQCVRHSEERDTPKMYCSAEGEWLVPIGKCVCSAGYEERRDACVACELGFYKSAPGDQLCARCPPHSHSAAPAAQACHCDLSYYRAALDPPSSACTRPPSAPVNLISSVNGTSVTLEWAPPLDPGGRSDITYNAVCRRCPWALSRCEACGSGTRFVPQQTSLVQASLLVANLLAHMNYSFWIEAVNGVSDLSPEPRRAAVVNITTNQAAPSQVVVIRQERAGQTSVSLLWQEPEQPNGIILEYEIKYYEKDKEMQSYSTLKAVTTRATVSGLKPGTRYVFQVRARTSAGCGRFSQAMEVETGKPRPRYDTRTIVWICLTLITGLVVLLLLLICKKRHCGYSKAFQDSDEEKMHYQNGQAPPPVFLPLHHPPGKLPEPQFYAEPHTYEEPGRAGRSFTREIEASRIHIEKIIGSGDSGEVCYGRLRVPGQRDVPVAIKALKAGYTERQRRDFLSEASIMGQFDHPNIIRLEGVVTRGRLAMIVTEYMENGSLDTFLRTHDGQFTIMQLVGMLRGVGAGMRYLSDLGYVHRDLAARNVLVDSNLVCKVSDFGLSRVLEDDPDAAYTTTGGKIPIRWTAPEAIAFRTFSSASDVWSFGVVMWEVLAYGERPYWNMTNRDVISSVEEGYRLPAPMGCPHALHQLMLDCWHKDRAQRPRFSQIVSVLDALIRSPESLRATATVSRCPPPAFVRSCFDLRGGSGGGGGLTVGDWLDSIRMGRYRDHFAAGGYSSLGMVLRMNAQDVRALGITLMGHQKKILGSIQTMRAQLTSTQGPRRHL

[3] = target: NT-3 growth factor receptor (Homo sapiens) (UniProt Q16288); experiment: Inhibition of NTRK3 (unknown origin) transfected in mouse Ba/F3 cells at 5 uM after 24 hrs; assay type: cell-based; details: BaF3
Chain of NT-3 growth factor receptor (Homo sapiens) (Q16288 32-839 limits assumed): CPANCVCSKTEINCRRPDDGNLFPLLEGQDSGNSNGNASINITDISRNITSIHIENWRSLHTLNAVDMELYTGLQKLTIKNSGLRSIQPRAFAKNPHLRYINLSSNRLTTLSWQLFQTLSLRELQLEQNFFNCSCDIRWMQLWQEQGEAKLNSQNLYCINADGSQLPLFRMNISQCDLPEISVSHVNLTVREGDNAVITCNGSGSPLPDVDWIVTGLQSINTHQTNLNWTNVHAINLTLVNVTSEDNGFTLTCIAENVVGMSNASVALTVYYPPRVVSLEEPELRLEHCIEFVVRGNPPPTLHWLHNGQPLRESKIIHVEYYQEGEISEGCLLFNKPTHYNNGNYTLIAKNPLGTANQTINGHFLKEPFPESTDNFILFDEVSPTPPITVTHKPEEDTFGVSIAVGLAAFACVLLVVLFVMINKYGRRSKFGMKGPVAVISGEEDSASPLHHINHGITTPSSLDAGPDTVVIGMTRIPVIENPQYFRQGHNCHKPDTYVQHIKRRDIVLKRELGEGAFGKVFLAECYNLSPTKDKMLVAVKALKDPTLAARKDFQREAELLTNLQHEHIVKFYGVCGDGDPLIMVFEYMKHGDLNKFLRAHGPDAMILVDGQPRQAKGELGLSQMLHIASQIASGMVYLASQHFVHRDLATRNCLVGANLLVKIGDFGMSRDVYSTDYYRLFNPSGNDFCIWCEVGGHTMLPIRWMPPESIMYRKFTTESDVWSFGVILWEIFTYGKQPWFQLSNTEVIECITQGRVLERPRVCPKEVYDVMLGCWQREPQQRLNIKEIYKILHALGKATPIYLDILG

[4] = target: Tyrosine-protein kinase SYK (Homo sapiens) (UniProt P43405); experiment: Inhibition of SYK (unknown origin) transfected in mouse Ba/F3 cells at 5 uM after 24 hrs; assay type: cell-based; details: BaF3
[5] = target: Insulin-like growth factor 1 receptor (Homo sapiens) (UniProt P08069); experiment: Inhibition of IGF1R (unknown origin) transfected in mouse Ba/F3 cells at 5 uM after 24 hrs; assay type: cell-based; details: BaF3; in short: as §1
Chain of Insulin-like growth factor 1 receptor (Homo sapiens) (P08069 31-736 limits assumed): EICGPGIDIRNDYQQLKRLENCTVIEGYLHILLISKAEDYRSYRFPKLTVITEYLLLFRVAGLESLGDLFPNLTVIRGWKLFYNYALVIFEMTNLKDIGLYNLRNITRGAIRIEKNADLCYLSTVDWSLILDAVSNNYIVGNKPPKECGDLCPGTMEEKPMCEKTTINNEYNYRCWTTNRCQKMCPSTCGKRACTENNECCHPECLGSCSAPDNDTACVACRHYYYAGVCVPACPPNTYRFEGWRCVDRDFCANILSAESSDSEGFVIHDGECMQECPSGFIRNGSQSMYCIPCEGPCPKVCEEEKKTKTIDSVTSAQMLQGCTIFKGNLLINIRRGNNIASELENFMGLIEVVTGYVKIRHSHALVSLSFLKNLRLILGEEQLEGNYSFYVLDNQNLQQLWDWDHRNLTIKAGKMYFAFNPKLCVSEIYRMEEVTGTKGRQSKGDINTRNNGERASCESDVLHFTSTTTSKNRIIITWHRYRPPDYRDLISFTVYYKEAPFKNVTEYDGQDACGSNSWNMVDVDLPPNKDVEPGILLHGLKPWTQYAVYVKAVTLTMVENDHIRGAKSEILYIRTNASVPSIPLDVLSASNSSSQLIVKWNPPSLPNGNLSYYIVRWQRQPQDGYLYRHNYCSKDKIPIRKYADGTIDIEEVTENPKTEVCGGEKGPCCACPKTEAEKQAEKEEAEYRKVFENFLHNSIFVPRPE
Chain of Insulin-like growth factor 1 receptor (Homo sapiens) (P08069 741-1367 limits assumed): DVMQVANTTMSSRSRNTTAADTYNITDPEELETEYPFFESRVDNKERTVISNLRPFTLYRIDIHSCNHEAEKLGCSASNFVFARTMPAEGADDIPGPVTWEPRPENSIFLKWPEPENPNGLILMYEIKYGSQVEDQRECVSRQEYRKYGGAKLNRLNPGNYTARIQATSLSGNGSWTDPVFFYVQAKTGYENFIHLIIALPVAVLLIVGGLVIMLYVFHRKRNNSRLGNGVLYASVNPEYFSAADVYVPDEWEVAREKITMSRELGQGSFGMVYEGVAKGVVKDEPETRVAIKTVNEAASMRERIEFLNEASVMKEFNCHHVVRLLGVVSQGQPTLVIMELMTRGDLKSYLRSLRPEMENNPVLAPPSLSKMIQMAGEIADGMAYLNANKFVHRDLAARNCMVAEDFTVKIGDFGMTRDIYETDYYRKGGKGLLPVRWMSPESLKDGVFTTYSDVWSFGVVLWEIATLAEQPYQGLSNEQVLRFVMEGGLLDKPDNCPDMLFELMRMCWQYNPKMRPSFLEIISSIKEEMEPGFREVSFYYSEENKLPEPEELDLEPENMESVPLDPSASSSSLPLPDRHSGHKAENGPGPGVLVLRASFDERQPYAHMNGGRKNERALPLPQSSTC

[6] = target: Vascular endothelial growth factor receptor 3 (Homo sapiens) (UniProt P35916); experiment: Inhibition of FLT4 (unknown origin) transfected in mouse Ba/F3 cells at 5 uM after 24 hrs; assay type: cell-based; details: BaF3; in short: as §1
[7] = target: Fibroblast growth factor receptor 3 (Homo sapiens) (UniProt P22607); experiment: Inhibition of FGFR3 (unknown origin) transfected in mouse Ba/F3 cells at 5 uM after 24 hrs; assay type: cell-based; details: BaF3; in short: as §1
Chain of Fibroblast growth factor receptor 3 (Homo sapiens) (P22607 23-806 limits assumed): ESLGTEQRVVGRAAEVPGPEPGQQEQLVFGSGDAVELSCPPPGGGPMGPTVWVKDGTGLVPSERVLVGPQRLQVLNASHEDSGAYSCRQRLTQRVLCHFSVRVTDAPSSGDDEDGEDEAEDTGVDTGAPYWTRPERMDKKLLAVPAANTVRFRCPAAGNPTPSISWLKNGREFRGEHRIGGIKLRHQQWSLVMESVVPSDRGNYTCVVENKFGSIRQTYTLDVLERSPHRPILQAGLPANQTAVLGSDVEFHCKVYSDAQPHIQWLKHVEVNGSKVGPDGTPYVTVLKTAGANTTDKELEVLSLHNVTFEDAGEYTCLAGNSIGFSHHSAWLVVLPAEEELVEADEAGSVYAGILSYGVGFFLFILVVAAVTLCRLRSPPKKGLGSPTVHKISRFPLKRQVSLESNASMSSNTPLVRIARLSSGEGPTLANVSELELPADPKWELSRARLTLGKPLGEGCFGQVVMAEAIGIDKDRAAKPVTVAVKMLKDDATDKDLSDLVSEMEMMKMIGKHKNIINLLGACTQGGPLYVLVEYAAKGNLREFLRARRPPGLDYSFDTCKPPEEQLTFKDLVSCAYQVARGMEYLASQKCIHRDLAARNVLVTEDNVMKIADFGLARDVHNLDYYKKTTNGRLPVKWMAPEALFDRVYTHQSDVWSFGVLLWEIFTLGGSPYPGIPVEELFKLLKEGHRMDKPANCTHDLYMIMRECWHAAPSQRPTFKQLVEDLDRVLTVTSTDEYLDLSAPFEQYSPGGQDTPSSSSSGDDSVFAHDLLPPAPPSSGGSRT

[8] = target: T2, Tyrosine-protein kinase receptor TYRO3 (Homo sapiens) (UniProt Q06418); experiment: Inhibition of TYRO3 (unknown origin) transfected in mouse Ba/F3 cells at 5 uM after 24 hrs; assay type: cell-based; details: BaF3
T2 sequence (whole entry): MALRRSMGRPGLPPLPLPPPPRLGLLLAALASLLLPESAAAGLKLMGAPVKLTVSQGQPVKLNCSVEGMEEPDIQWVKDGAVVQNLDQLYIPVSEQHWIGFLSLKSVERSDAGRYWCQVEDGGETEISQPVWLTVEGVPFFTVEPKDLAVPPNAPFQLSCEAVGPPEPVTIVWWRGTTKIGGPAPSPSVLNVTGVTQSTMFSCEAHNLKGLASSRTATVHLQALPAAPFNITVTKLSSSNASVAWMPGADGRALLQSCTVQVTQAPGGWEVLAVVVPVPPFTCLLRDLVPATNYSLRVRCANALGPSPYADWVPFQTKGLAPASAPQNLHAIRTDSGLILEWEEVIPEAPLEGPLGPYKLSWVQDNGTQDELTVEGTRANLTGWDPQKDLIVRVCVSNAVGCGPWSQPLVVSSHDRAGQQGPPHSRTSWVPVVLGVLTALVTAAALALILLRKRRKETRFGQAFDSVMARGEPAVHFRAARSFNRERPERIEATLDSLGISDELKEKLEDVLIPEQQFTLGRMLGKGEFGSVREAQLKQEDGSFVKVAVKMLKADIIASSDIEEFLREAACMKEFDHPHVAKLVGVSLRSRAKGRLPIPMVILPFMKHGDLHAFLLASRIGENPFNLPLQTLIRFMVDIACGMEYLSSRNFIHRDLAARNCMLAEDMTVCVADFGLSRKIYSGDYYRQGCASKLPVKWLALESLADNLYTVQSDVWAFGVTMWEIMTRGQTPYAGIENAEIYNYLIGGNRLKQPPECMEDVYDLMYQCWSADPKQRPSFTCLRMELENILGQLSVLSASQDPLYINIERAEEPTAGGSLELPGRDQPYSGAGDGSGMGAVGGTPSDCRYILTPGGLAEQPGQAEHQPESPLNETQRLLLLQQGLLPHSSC

[9] = target: Tyrosine-protein kinase receptor UFO (Homo sapiens) (UniProt P30530); experiment: Inhibition of AXL (unknown origin) transfected in mouse Ba/F3 cells at 5 uM after 24 hrs; assay type: cell-based; details: BaF3; in short: as §1
Chain of Tyrosine-protein kinase receptor UFO (Homo sapiens) (P30530 whole entry): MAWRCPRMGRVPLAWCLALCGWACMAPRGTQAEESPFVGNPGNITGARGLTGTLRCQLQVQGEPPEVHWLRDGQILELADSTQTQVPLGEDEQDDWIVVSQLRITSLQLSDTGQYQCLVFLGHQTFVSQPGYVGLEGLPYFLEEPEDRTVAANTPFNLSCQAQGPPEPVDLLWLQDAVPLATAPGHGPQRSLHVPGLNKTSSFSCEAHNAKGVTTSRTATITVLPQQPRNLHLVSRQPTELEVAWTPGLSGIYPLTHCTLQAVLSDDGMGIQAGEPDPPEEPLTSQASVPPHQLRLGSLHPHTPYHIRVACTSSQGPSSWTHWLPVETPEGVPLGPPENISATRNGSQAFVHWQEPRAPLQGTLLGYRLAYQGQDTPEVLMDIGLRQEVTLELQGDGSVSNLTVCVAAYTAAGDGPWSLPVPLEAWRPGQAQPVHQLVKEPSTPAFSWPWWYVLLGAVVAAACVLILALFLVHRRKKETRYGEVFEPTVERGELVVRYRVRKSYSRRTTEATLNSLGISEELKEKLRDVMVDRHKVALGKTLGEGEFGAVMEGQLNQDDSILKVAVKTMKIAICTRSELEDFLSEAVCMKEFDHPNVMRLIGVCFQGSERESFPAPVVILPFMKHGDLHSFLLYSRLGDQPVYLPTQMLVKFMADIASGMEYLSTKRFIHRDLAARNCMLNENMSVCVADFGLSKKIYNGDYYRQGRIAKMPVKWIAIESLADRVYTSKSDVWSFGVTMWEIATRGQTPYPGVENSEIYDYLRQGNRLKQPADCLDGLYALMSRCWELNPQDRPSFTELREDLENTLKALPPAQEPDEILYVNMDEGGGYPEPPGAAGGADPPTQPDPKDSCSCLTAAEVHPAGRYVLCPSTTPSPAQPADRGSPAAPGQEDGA

| inhibition [1] | inhibition [2] | inhibition [3] | inhibition [4] | inhibition [5] | inhibition [6] | inhibition [7] | inhibition [8] | inhibition [9] | Structure (SMILES) | Activity (BaF3) |
| --- | --- | --- | --- | --- | --- | --- | --- | --- | --- | --- |
|  |  |  |  |  |  |  |  |  | COc1ccc(C(=O)Nc2cc(-c3ccccc3)[nH]n2)cc1 | Active |
| inactive | Active | inactive | inactive | inactive | inactive | inactive | inactive | inactive | Fc1ccc(-c2n[nH]cc2-c2ccncc2)cc1Cl |  |
| inactive | inactive | inactive | inactive | inactive | inactive | inactive | inactive | inactive | Cc1ccc(-n2cnc3cc(Nc4nnc(C)c5ccccc45)ccc32)cc1 | Active |
